In article PMC9302689 (British Journal of Clinical Pharmacology, 2022):
Marks after values point to notes of the source that are not given here.

What was measured:
SERT = SERT (Homo sapiens, UniProt P31645); assay: In vitro binding affinity, SERT; settings: read-out: Ki, SERT; preclinical in vitro panel
α1B‐adrenoceptor = target: T1, α1B‐adrenoceptor (Homo sapiens, UniProt P35368); assay: In vitro binding affinity, α1B-adrenoceptor; settings: read-out: Ki, α1B-adrenoceptor; preclinical in vitro panel
T1 sequence (P35368 1-520): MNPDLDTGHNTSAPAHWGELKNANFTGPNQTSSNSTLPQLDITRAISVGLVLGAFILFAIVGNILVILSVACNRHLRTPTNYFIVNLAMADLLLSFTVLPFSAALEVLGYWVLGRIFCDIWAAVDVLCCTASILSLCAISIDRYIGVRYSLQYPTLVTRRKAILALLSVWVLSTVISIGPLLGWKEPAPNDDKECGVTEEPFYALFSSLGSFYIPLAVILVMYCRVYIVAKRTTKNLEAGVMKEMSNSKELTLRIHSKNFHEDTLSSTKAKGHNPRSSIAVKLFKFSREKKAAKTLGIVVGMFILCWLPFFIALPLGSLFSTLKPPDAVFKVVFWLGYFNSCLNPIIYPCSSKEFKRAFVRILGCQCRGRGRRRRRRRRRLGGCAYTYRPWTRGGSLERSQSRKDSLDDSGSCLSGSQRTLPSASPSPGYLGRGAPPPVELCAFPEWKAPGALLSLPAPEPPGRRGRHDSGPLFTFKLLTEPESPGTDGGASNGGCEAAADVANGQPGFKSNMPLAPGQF

healthy male subjects [1] = assay: Serum neuro-endocrine hormones; assay type: in vivo, human; settings: for Cortisol (ng/ml), LSM CFB / Cortisol (ng/ml), estimate of difference compared to placebo / Prolactin (ng/ml), LSM CFB / Prolactin (ng/ml), estimate of difference compared to placebo: 2 hours post-dose, serum
Summary of the method: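 Serum was sampled pre-dose and at 0.25–36 h after a single dose or placebo in healthy men. Cortisol was measured by validated LC–MS/MS (LLOQ 2.00 ng/mL) and prolactin by time-resolved fluoroimmunoassay (LLOQ 0.260 ng/mL). Values were ln-transformed and analysed by MMRM using the 2-h post-dose data, with baseline as covariate and pooled placebo as reference, then back-transformed.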

healthy male subjects [2] = assay: NeuroCart smooth pursuit; assay type: in vivo, human; settings: 12-hour post-dose period
Summary of the method: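 This used the same head-fixed screen set-up as the saccade test. Subjects tracked a dot moving continuously at 0.3–1.1 Hz in 0.1 Hz steps, twice pre-dose and at 0.5–10 h after a single dose or placebo. Change from baseline over 12 h was analysed by MMRM against pooled placebo, with baseline as covariate.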

Chain of SERT (P31645 whole entry, species assumed): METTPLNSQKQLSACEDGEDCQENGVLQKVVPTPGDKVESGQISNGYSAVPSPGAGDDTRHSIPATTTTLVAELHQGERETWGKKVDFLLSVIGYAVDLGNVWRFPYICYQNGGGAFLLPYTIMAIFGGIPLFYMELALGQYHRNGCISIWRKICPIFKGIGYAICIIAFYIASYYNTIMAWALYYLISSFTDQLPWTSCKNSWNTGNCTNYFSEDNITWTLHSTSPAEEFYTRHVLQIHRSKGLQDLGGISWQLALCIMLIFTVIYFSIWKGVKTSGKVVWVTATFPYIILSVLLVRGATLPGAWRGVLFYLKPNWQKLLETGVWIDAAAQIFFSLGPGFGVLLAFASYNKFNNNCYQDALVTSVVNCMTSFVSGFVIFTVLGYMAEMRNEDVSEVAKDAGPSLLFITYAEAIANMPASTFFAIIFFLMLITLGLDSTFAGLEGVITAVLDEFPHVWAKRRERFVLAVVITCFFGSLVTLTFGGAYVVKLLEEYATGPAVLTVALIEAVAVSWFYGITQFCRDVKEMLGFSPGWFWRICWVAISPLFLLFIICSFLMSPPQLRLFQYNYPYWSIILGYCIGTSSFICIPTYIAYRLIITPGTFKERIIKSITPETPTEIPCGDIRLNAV

SMILES: CN1CCC23CCCCC2C1Cc1ccc(C(N)=O)cc13 (stereo not drawn) [ALKS 7119, (9α, 13α)‐17‐methylmorphinan‐3‐carboxamide]
- Ki (SERT): 0.035 µM
- Ki (α1B‐adrenoceptor): 1.8 µM
- Cortisol (ng/ml), LSM CFB (healthy male subjects [1]; 3 mg single oral dose): −22.9 % change
- Cortisol (ng/ml), estimate of difference compared to placebo (healthy male subjects [1]; 3 mg single oral dose): −3.6 (−31.1, 34.9) P = .83 % change
- Prolactin (ng/ml), LSM CFB (healthy male subjects [1]; 3 mg single oral dose): −3.6 % change
- Prolactin (ng/ml), estimate of difference compared to placebo (healthy male subjects [1]; 3 mg single oral dose): −3.2 (−26.9; 28.3) P = .82 % change
- Cortisol (ng/ml), LSM CFB (healthy male subjects [1]; 10 mg single oral dose): 8.9 % change
- Cortisol (ng/ml), estimate of difference compared to placebo (healthy male subjects [1]; 10 mg single oral dose): −31.8 (−51.3; −4.5) P = .03 ^* % change
- Prolactin (ng/ml), LSM CFB (healthy male subjects [1]; 10 mg single oral dose): −15.3 % change
- Prolactin (ng/ml), estimate of difference compared to placebo (healthy male subjects [1]; 10 mg single oral dose): 10.1 (−16.9; 45.9) P = .50 % change
- Cortisol (ng/ml), LSM CFB (healthy male subjects [1]; 25 mg single oral dose): −20.8 % change
- Cortisol (ng/ml), estimate of difference compared to placebo (healthy male subjects [1]; 25 mg single oral dose): −6.2 (−32.9; 31.3) P = .71 % change
- Prolactin (ng/ml), LSM CFB (healthy male subjects [1]; 25 mg single oral dose): 8.0 % change
- Prolactin (ng/ml), estimate of difference compared to placebo (healthy male subjects [1]; 25 mg single oral dose): −13.6 (−34.8; 14.5) P = .31 % change
- Cortisol (ng/ml), LSM CFB (healthy male subjects [1]; 50 mg single oral dose): 12.7 % change
- Prolactin (ng/ml), LSM CFB (healthy male subjects [1]; 50 mg single oral dose): 66.0 % change
- Cortisol (ng/ml), LSM CFB (healthy male subjects [1]; 75 mg single oral dose): 36.5 % change
- Cortisol (ng/ml), estimate of difference compared to placebo (healthy male subjects [1]; 75 mg single oral dose): −45.5 (−61.1; −23.8) P < .01 ^* % change
- Prolactin (ng/ml), LSM CFB (healthy male subjects [1]; 75 mg single oral dose): 63.4 % change
- Prolactin (ng/ml), estimate of difference compared to placebo (healthy male subjects [1]; 75 mg single oral dose): −42.9 (−56.9; −24.3) P < .01 ^* % change
- Cortisol (ng/ml), LSM CFB (healthy male subjects [1]; 100 mg single oral dose): 70.3 % change
- Cortisol (ng/ml), estimate of difference compared to placebo (healthy male subjects [1]; 100 mg single oral dose): −56.4 (−68.8; −38.9) P < .01 ^* % change
- Prolactin (ng/ml), LSM CFB (healthy male subjects [1]; 100 mg single oral dose): 72.0 % change
- Prolactin (ng/ml), estimate of difference compared to placebo (healthy male subjects [1]; 100 mg single oral dose): −45.8 (−59.1; −28.1) P < .01 ^* % change
- Cortisol (ng/ml), LSM CFB (healthy male subjects [1]; 125 mg single oral dose): 52.6 % change
- Cortisol (ng/ml), estimate of difference compared to placebo (healthy male subjects [1]; 125 mg single oral dose): −51.3 (−65.2; −31.8) P < .01 ^* % change
- Prolactin (ng/ml), LSM CFB (healthy male subjects [1]; 125 mg single oral dose): 28.0 % change
- Prolactin (ng/ml), estimate of difference compared to placebo (healthy male subjects [1]; 125 mg single oral dose): −27.1 (−45.1; −3.3) P = .03 ^* % change
- Cortisol (ng/ml), LSM CFB (healthy male subjects [1]; 150 mg single oral dose): 84.4 % change
- Cortisol (ng/ml), estimate of difference compared to placebo (healthy male subjects [1]; 150 mg single oral dose): −59.7 (−71.2; −43.6) P < .01 ^* % change
- Prolactin (ng/ml), LSM CFB (healthy male subjects [1]; 150 mg single oral dose): 106.9 % change
- Prolactin (ng/ml), estimate of difference compared to placebo (healthy male subjects [1]; 150 mg single oral dose): −54.9 (−66.0; −40.2) P < .01 ^* % change
- Cortisol (ng/ml), LSM CFB (healthy male subjects [1]; 175 mg single oral dose): 53.6 % change
- Cortisol (ng/ml), estimate of difference compared to placebo (healthy male subjects [1]; 175 mg single oral dose): −51.6 (−65.4; −32.3) P < .01 ^* % change
- Prolactin (ng/ml), LSM CFB (healthy male subjects [1]; 175 mg single oral dose): 81.7 % change
- Prolactin (ng/ml), estimate of difference compared to placebo (healthy male subjects [1]; 175 mg single oral dose): −48.7 (−61.3; −32.0) P < .01 ^* % change
- Cortisol (ng/ml), LSM CFB (healthy male subjects [1]; 200 mg single oral dose): 64.7 % change
- Cortisol (ng/ml), estimate of difference compared to placebo (healthy male subjects [1]; 200 mg single oral dose): −54.9 (−67.8; −36.9) P < .01 ^* % change
- Prolactin (ng/ml), LSM CFB (healthy male subjects [1]; 200 mg single oral dose): 111.3 % change
- Prolactin (ng/ml), estimate of difference compared to placebo (healthy male subjects [1]; 200 mg single oral dose): −55.8 (−66.7; −41.5) P < .01 ^* % change
- Serum cortisol, increase vs placebo (estimate of difference) (healthy male subjects [1]; from dose levels ≥50 mg): 51.7 % change
- Serum prolactin, increase vs placebo (estimate of difference) (healthy male subjects [1]; from dose levels ≥50 mg): 77.9 % change
- Smooth pursuit, LSM CFB (healthy male subjects [2]; 3 mg single oral dose): −0.26%
- Smooth pursuit, LSM CFB (healthy male subjects [2]; 10 mg single oral dose): 0.06%
- Smooth pursuit, LSM CFB (healthy male subjects [2]; 25 mg single oral dose): −1.44%
- Smooth pursuit, LSM CFB (healthy male subjects [2]; 50 mg single oral dose): −0.03%
- Smooth pursuit, LSM CFB (healthy male subjects [2]; 75 mg single oral dose): −3.44%
- Smooth pursuit, LSM CFB (healthy male subjects [2]; 100 mg single oral dose): −0.49%
- Smooth pursuit, LSM CFB (healthy male subjects [2]; 125 mg single oral dose): −3.82%
- Smooth pursuit, LSM CFB (healthy male subjects [2]; 150 mg single oral dose): −1.14%
- Smooth pursuit, LSM CFB (healthy male subjects [2]; 175 mg single oral dose): −1.07%
- Smooth pursuit, LSM CFB (healthy male subjects [2]; 200 mg single oral dose): 1.24%
